Measured values taken from paper PMC3104004 (European Journal of Nuclear Medicine and Molecular Imaging, 2011).

Key:
[1] = system: human prostate VCaP xenografts; assay: Dynamic PET scanning with quantitative VOI analysis in VCaP tumour-bearing mice; type: in vivo, male NMRI nu/nu mice
How it was run: (§1)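 Male NMRI nu/nu mice, 6–7 weeks old, inoculated s.c. in the right shoulder with ~5×10^6 VCaP or PC-3 cells in PBS. Under isoflurane/oxygen, prone, on a microPET with a heating mat. Test tracer 100 μl (8.1–1.2 MBq) given by tail-vein cannula; dynamic full-body scan for 20 min from injection. Tumour VOIs drawn manually, averaged over two analysts. %ID/g = VOI activity/injected dose ×100; steady-state taken from last 10 min; median, IQR; Mann-Whitney U.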

[2] = system: VCaP tumour and preselected organs; assay: Ex vivo biodistribution in VCaP tumour-bearing mice; design: species or system male NMRI nu/nu mice; details: 30 min after injection, 100 μl iv
How it was run: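 Done after PET. VCaP-bearing mice killed 60 min after i.v. tail-vein 68Ga-labelled bombesin-analogue tracer (300 pmol, 1.5–0.5 MBq), or 30 min after 18F-choline tracer (100 μl, 8.1–1.2 MBq). Gamma-counted: tumour, liver, heart, blood, muscle, tail, kidneys, pancreas and colon. %ID/g corrected for activity left in the tail; mean ± SD, four mice per tracer; unpaired t-test.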

PC-3 tumours = assay: Dynamic PET scanning with quantitative VOI analysis in PC-3 tumour-bearing mice; type: in vivo, male NMRI nu/nu mice; details: tail vein injection 100 μl; last 10 min of 20 min scan; N = 3
How it was run: as §1

[3] = system: kidney of PC-3-bearing mice; details: PC-3-bearing athymic mice, 30 min after injection; ref 26 (Zheng et al.); cited from earlier work

SMILES	time at which tumour uptake reached a plateau phase ([1]; dynamic PET, VCaP tumour, after injection)	VCaP tumour uptake determined from PET at steady-state (plateau phase) ([1]; tail vein injection 100 μl, 8.1–1.2 MBq, 10–20 min after injection, N = 8) [%ID/g]	uptake in blood ([2]; VCaP-bearing mice, N = 4) [%ID/g tissue]	uptake in heart ([2]; VCaP-bearing mice, N = 4) [%ID/g tissue]	uptake in kidneys ([2]; VCaP-bearing mice, N = 4) [%ID/g]	uptake in liver ([2]; VCaP-bearing mice, N = 4) [%ID/g tissue]	uptake in muscle ([2]; VCaP-bearing mice, N = 4) [%ID/g tissue]	uptake in pancreas (GRPR-positive) ([2]; VCaP-bearing mice, N = 4) [%ID/g]	VCaP tumour uptake (biodistribution) ([2]; ex vivo counting) [%ID/g]	PC-3 tumour uptake from PET (plateau phase) (PC-3 tumours) [%ID/g]	kidney uptake [3] [%ID/g]
C[N+](C)(C[18F])CCO [^18F-FCH, N-[^18F]-fluoromethyl-N-(2-hydroxyethyl)-N,N-dimethylammonium]	less than 10 min	1.6 ± 0.5	0.8 ± 0.1	4.7 ± 0.5	35.7 ± 4.1	13.0 ± 1.7	0.9 ± 0.2	3.6 ± 1.0	2.1 ± 0.4	1.2 ± 0.3	–
C[N+](C)([11CH3])CCO [^11C-choline]	–	–	–	–	–	–	–	–	–	–	5.1 ± 1.8
